Measured values published in ChEMBL document CHEMBL1149534, “3-Arylamino-2H-1,2,4-benzothiadiazin-5-ol 1,1-dioxides as novel and selective CXCR2 antagonists” (Bioorg Med Chem Lett, 2007).
Values after ≈ are worked out from the molar mass of the structure shown.

Experiments:
[1] = Solubility in phosphate buffer at pH 7.4; assay type: physicochemical
How it was run: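 Aqueous solubility measured in 0.05 M phosphate buffer, pH 7.4, containing 2% DMSO. High-throughput HPLC-based read-out.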

[2] = target: Interleukin-8 receptors, CXCR1/CXCR2 (Homo sapiens) (UniProt P25025+P25024); experiment: Ratio of IC50 for CXCR2 receptor to IC50 CXCR1 receptor; assay type: protein assay
How it was run: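 Selectivity ratio from radioligand-binding IC50s at CXCR2 and CXCR1, using CHO-cell membranes expressing each receptor. Binding results are the mean of three individual experiments.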

[3] = target: T1, C-X-C chemokine receptor type 1 (Homo sapiens, UniProt P25024); experiment: Displacement of human recombinant [125I]IL8 from CXCR1 receptor expressed in CHO cells; assay type: cell-based
T1 sequence (P25024 whole entry): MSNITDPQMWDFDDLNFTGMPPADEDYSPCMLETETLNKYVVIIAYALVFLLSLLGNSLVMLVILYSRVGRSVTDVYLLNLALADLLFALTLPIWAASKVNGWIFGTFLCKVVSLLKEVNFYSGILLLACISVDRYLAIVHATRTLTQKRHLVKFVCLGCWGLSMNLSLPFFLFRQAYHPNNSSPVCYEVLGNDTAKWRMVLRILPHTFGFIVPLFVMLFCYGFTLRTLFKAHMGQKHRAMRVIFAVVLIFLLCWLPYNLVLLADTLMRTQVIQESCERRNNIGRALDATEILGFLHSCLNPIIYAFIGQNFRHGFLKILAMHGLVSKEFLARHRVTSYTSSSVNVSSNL
How it was run: (§1)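 Membranes from CHO cells expressing CXCR1 or CXCR2, with ~0.25 nM human recombinant [125I]-IL-8 as radioligand, run in 96-well format. Values are the mean of three individual experiments.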

[4] = target: T2, C-X-C chemokine receptor type 2 (Homo sapiens, UniProt P25025); experiment: Antagonist activity at CXCR2 receptor expressed in CHOK1 cells assessed as human IL8-induced calcium mobilization by FLIPR; assay type: functional, cell-based, CHO-K1
T2 sequence (P25025 whole entry): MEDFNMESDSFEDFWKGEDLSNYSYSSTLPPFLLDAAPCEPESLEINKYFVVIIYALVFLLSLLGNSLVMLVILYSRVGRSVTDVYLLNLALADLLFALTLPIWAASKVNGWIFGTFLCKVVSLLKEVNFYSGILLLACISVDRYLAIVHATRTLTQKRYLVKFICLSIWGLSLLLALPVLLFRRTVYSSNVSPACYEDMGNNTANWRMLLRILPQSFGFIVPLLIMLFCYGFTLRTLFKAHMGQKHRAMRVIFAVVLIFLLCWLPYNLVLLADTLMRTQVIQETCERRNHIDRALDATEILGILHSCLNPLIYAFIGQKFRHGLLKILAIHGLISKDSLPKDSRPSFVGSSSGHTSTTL
How it was run: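 Cells grown 24 h, loaded with Fluo-4 AM calcium dye, then exposed to compound at […] for 10 min at 37 °C. Ca2+ mobilization read on FLIPR as percent of maximal IL-8 response. IC50 taken as concentration giving 50% inhibition of the maximal IL-8 response.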

[5] = target: T2, C-X-C chemokine receptor type 2; experiment: Displacement of human recombinant [125I]IL8 from CXCR2 receptor expressed in CHO cells; assay type: cell-based; how it was run: as §1
[6] = target: Cytochrome P450 2D6 (Homo sapiens, UniProt P10635); experiment: Inhibition of human CYP2D6; assay type: ADME
Chain of Cytochrome P450 2D6 (P10635 whole entry): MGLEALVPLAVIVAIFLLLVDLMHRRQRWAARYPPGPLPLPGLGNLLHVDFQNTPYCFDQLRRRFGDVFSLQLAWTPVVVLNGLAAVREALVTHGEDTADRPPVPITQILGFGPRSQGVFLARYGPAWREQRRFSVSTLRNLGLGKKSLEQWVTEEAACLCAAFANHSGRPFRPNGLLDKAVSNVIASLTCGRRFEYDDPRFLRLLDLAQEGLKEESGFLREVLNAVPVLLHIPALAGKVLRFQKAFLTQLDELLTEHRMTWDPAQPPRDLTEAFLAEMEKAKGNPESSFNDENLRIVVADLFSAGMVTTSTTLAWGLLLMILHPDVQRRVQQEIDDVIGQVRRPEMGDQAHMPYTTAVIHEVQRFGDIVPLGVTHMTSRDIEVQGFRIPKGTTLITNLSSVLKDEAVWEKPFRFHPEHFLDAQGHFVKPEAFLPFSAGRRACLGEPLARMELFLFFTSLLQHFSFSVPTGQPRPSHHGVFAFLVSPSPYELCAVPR

[7] = target: Cytochrome P450 2C9 (Homo sapiens, UniProt P11712); experiment: Inhibition of human CYP2C9
Chain of Cytochrome P450 2C9 (P11712 whole entry): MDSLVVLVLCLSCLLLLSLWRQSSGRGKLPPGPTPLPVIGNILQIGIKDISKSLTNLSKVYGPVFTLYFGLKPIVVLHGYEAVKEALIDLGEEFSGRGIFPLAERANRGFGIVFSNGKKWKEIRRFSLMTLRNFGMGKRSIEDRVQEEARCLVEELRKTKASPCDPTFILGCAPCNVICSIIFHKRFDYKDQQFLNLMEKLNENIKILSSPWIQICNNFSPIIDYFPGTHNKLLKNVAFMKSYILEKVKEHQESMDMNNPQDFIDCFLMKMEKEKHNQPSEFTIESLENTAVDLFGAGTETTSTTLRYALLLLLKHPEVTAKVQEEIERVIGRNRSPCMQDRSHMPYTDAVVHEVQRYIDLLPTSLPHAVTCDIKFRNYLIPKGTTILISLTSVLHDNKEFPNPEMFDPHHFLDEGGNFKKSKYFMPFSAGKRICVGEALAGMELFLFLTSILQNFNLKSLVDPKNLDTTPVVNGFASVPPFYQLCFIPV

[8] = Half life in rat at 1.6 mg/kg, iv and 3.2 mg/kg, po; assay type: ADME, organism-based; details: in vivo
[9] = Volume of distribution at steady state in rat at 1.6 mg/kg, iv and 3.2 mg/kg, po; assay type: ADME, organism-based; details: in vivo, read-out: Vdss
[10] = target: Cytochrome P450 3A4 (Homo sapiens, UniProt P08684); experiment: Inhibition of human CYP3A4; assay type: ADME
Chain of Cytochrome P450 3A4 (P08684 whole entry): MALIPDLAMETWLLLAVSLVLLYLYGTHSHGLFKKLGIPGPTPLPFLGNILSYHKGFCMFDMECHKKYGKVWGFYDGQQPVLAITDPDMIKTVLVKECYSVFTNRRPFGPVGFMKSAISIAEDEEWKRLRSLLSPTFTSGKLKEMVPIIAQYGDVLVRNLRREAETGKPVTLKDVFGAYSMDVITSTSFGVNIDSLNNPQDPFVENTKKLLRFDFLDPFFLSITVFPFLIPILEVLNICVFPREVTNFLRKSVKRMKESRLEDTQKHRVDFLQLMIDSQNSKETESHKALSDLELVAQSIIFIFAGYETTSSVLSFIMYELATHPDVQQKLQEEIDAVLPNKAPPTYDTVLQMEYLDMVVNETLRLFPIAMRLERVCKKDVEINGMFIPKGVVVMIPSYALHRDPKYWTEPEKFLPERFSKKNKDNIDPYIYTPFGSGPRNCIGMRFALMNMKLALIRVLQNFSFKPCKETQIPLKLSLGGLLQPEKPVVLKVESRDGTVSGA

[11] = Bioavailability in rat at 3.2 mg/kg, po; assay type: ADME, organism-based; details: in vivo
[12] = target: Cytochrome P450 1A2 (Homo sapiens, UniProt P05177); experiment: Inhibition of human CYP1A2; assay type: ADME
[13] = Clearance in rat at 1.6 mg/kg, iv and […] mg/kg, po; assay type: ADME, organism-based; details: in vivo
[14] = target: D(3) dopamine receptor (Homo sapiens, UniProt P35462); experiment: Inhibition of dopamine D3 receptor
Chain of D(3) dopamine receptor (P35462 whole entry): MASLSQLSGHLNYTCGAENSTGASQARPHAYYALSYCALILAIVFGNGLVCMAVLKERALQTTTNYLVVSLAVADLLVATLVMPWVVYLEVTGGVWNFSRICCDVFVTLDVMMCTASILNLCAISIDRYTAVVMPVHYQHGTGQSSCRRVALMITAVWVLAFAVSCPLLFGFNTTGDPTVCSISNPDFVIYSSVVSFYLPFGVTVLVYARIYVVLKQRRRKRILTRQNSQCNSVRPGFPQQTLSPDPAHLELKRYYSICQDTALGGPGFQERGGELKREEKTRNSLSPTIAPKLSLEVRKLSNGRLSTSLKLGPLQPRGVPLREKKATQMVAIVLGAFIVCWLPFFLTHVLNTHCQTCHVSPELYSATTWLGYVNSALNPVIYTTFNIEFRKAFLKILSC

[15] = target: P2Y purinoceptor 1 (Homo sapiens, UniProt P47900); experiment: Inhibition of P2Y1 receptor
[16] = target: Histamine H3 receptor (Homo sapiens, UniProt Q9Y5N1); experiment: Inhibition of histamine H3 receptor
Chain of Histamine H3 receptor (Q9Y5N1 whole entry): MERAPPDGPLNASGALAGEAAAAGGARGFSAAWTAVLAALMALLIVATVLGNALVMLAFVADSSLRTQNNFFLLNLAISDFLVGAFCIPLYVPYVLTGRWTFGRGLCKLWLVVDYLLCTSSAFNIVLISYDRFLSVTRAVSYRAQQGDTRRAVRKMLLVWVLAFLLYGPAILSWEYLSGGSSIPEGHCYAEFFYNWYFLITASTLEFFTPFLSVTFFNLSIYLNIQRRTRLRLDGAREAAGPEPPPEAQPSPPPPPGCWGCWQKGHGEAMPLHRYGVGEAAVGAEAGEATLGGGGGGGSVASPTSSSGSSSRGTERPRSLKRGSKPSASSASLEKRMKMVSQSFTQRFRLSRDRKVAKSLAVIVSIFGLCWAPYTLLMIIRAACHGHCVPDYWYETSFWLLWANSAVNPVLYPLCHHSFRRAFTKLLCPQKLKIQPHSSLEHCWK

[17] = target: 5-hydroxytryptamine receptor 1A (Homo sapiens, UniProt P08908); experiment: Inhibition of 5HT1A receptor
[18] = target: D(2) dopamine receptor (Homo sapiens, UniProt P14416); experiment: Inhibition of dopamine D2 receptor
Chain of D(2) dopamine receptor (P14416 whole entry): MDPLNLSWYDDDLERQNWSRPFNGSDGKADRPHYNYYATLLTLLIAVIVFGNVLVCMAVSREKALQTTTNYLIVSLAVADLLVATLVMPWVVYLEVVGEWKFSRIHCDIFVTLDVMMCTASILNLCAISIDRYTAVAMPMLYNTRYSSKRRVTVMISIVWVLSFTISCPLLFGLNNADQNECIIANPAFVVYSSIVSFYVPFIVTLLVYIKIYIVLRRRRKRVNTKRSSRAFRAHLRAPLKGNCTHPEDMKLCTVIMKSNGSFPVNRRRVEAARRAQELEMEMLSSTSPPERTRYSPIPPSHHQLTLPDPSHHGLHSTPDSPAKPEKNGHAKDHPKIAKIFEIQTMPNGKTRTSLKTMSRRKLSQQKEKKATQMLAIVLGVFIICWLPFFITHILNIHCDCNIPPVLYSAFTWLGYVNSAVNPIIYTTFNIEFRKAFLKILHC

[19] = target: T3, Adrenergic receptor alpha-1 (Homo sapiens, UniProt P35348+P25100+P35368); experiment: Inhibition of adrenergic A1 receptor; assay type: protein assay
[20] = target: Plasminogen activator inhibitor 1 (Homo sapiens, UniProt P05121); experiment: Inhibition of PAI1
Chain of Plasminogen activator inhibitor 1 (P05121 whole entry): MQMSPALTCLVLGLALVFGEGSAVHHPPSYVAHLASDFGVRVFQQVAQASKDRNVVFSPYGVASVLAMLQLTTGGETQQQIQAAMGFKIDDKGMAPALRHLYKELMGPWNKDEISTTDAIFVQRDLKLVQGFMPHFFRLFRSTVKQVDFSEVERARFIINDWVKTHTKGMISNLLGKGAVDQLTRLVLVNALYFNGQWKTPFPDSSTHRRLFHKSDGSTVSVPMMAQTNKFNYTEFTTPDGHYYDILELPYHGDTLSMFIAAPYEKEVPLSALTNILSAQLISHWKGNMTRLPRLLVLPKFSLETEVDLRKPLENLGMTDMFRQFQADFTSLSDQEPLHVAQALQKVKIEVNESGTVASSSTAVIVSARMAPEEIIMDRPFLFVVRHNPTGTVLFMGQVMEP

[21] = target: 5-hydroxytryptamine receptor 6 (Homo sapiens, UniProt P50406); experiment: Inhibition of 5HT6 receptor
Chain of 5-hydroxytryptamine receptor 6 (P50406 whole entry): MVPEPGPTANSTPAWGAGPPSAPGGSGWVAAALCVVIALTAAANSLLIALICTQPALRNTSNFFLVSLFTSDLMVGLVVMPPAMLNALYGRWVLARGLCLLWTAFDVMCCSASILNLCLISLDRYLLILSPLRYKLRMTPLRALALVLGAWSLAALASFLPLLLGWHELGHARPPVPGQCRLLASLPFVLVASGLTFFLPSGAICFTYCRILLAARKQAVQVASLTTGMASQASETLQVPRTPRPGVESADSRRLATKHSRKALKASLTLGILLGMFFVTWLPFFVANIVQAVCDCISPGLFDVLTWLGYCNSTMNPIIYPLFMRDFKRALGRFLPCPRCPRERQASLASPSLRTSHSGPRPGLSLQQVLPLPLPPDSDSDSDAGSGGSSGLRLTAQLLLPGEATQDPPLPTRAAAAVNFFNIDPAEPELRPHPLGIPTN

[22] = target: 5-hydroxytryptamine receptor 4 (Homo sapiens, UniProt Q13639); experiment: Inhibition of 5HT4A receptor
[23] = target: 5-hydroxytryptamine receptor 1B (Homo sapiens, UniProt P28222); experiment: Inhibition of 5HT1B receptor
[24] = target: 5-hydroxytryptamine receptor 7 (Homo sapiens, UniProt P34969); experiment: Inhibition of 5HT7 receptor
[25] = target: 5-hydroxytryptamine receptor 1D (Homo sapiens, UniProt P28221); experiment: Inhibition of 5HT1D receptor
Chain of 5-hydroxytryptamine receptor 1D (P28221 whole entry): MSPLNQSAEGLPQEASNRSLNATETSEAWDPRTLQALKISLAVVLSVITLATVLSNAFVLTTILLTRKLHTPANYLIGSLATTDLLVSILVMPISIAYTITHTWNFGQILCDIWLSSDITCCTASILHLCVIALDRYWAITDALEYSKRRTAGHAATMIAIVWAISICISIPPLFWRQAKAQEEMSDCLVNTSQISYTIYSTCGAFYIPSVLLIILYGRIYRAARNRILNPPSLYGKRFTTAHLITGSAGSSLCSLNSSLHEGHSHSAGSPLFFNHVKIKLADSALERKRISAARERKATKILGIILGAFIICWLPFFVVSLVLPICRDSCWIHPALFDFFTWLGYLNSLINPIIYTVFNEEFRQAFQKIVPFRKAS

[26] = target: Adenosine receptor A2a (Homo sapiens, UniProt P29274); experiment: Inhibition of adenosine A2a receptor
[27] = target: T3, Adrenergic receptor alpha-1; experiment: Inhibition of adrenergic alpha-1A receptor; assay type: protein assay
[28] = target: Beta-2 adrenergic receptor (Homo sapiens, UniProt P07550); experiment: Inhibition of adrenergic beta2 receptor
[29] = target: 5-hydroxytryptamine receptor 2C (Homo sapiens, UniProt P28335); experiment: Inhibition of 5HT2C receptor
[30] = target: Beta-1 adrenergic receptor (Homo sapiens, UniProt P08588); experiment: Inhibition of adrenergic beta-1 receptor
Chain of Beta-1 adrenergic receptor (P08588 whole entry): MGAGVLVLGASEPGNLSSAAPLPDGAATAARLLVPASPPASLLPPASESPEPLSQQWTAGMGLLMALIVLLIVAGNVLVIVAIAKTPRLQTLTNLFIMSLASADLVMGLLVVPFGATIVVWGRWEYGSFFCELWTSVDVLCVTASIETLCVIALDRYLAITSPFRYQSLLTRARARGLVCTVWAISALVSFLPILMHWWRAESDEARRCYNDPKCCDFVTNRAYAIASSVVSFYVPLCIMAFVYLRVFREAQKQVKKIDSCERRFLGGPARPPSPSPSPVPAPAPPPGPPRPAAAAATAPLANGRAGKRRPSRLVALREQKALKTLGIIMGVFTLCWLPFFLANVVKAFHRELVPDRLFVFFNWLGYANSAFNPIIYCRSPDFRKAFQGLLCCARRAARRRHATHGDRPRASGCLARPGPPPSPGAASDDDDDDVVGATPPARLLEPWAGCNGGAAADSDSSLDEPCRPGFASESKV

[31] = target: Histamine H1 receptor (Homo sapiens, UniProt P35367); experiment: Inhibition of histamine H1 receptor
Chain of Histamine H1 receptor (P35367 whole entry): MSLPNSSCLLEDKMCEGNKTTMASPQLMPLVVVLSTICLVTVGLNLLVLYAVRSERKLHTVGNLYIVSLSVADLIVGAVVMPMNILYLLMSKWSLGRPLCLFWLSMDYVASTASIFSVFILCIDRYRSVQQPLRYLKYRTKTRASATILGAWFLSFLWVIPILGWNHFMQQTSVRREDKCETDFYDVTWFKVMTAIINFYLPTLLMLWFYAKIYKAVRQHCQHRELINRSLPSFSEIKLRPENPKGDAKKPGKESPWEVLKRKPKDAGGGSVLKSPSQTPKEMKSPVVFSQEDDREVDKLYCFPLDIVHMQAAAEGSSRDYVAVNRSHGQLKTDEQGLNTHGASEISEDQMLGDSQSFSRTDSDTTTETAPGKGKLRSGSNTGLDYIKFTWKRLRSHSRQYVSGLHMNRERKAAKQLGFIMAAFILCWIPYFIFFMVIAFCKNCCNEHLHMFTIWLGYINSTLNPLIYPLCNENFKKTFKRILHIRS

[32] = target: Mitogen-activated protein kinase 14 (Homo sapiens, UniProt Q16539); experiment: Inhibition of P38alpha

O=[N+]([O-])c1cc(O)c2c(c1)S(=O)(=O)N=C(Nc1ccccc1Br)N2
solubility [1]: 233 µM (≈ 96.3 µg/mL)
Ratio IC50 [2]: < 100
IC50 [3]: 3.2 µM
IC50 [4]: 600 nM
IC50 [5]: 26 nM

Cc1ccccc1NC1=NS(=O)(=O)c2cc(Cl)cc(O)c2N1
IC50 [5]: 390 nM

O=S1(=O)N=C(Nc2cc(F)ccc2Br)Nc2c(O)cc(Cl)cc21
IC50 [5]: 3900 nM

O=S1(=O)N=C(Nc2cccc(Br)c2)Nc2c(O)cc(Cl)cc21
IC50 [5]: 6100 nM

O=S1(=O)N=C(Nc2ccccc2Br)Nc2c(O)ccc(Cl)c21
IC50 [5]: 480 nM

O=S1(=O)NC(Nc2ccccc2OC(F)(F)F)=Nc2c(O)cc(Cl)cc21
IC50 [5]: 930 nM

O=S1(=O)NC(Nc2ccccc2-c2ccccc2)=Nc2c(O)cc(Cl)cc21
IC50 [5]: 230 nM

O=S1(=O)N=C(Nc2ccccc2Cl)Nc2c(O)cc(Cl)cc21
solubility [1]: 68 µM (≈ 24.4 µg/mL)
Ratio IC50 [2]: < 100
IC50 [3]: 24 µM
IC50 [4]: 520 nM
IC50 [5]: 92 nM

O=S1(=O)N=C(Nc2ccc(F)cc2Br)Nc2c(O)cc(Cl)cc21
IC50 [5]: 120 nM

O=[N+]([O-])c1cc(O)c2c(c1)S(=O)(=O)N=C(Nc1ccccc1Cl)N2
IC50 [6]: > 25 µM
solubility [1]: 188 µM (≈ 69.3 µg/mL)
IC50 [7]: 600 nM
half-life [8]: 120 min
Vd [9]: 0.53 L/kg
IC50 [10]: > 25 µM
bioavailability [11]: 5%
Ratio IC50 [2]: < 100
IC50 [3]: 12 µM
IC50 [4]: 1100 nM
IC50 [12]: > 25 µM
IC50 [5]: 81 nM
clearance [13]: 23 mL/min/kg

O=C(O)c1ccccc1NC1=Nc2c(O)cc(Cl)cc2S(=O)(=O)N1
IC50 [5]: > 30000 nM

O=S1(=O)N=C(Nc2ccccc2)Nc2c(O)cc(Cl)cc21
IC50 [5]: 2400 nM

O=S1(=O)N=C(Nc2ccccc2Br)Nc2c(O)cc(Cl)cc21
Ratio IC50 [2]: < 100

O=S1(=O)N=C(Nc2cccc(F)c2Cl)Nc2c(O)cc(Cl)cc21
Ratio IC50 [2]: < 100

CC[C@@H](C)NC1=Nc2c(O)cc(Cl)cc2S(=O)(=O)N1
IC50 [5]: 15000 nM

O=S1(=O)NC(Nc2ccccc2C(F)(F)F)=Nc2c(O)cc(Cl)cc21
IC50 [5]: 830 nM

O=S1(=O)N=C(NC2CCCC2)Nc2c(O)cc(Cl)cc21
IC50 [5]: 20000 nM

O=S1(=O)NC(NCc2ccccc2)=Nc2c(O)cc(Cl)cc21
IC50 [5]: 8000 nM

O=S1(=O)N=C(Nc2ccccc2Cl)Nc2c(O)cccc21
IC50 [5]: 5200 nM

O=S1(=O)NC(NCc2ccccc2Cl)=Nc2c(O)cc(Cl)cc21
IC50 [5]: > 30000 nM

O=S1(=O)N=C(Nc2ccccc2Oc2ccccc2)Nc2c(O)cc(Cl)cc21
solubility [1]: < 1 µM
Ratio IC50 [2]: < 100
IC50 [3]: 20 µM
IC50 [4]: 320 nM
IC50 [5]: 54 nM

O=S1(=O)NC(Nc2cccc(F)c2Cl)=Nc2c(O)cc(Cl)cc21
solubility [1]: 160 µM (≈ 60.2 µg/mL)
IC50 [3]: 13 µM
IC50 [4]: 460 nM
IC50 [5]: 64 nM

O=S1(=O)NC(Nc2ccccc2Br)=Nc2c(O)cc(F)cc21
IC50 [5]: 360 nM

O=S1(=O)N=C(Nc2ccccc2Br)Nc2c(O)cc(Br)cc21
IC50 [5]: 70 nM

O=S1(=O)N=C(Nc2ccccc2F)Nc2c(O)cc(Cl)cc21
IC50 [5]: 740 nM

O=S1(=O)NC(Nc2ccccc2Br)=Nc2c(O)cc(Cl)cc21
solubility [1]: 31 µM (≈ 12.5 µg/mL)
IC50 [3]: 13 µM
IC50 [4]: 400 nM
IC50 [5]: 64 nM

O=S1(=O)N=C(Nc2ccccc2Br)Nc2c(O)ccc(F)c21
IC50 [5]: 3000 nM

COc1ccccc1NC1=Nc2c(O)cc(Cl)cc2S(=O)(=O)N1
IC50 [5]: 250 nM

O=S1(=O)N=C(Nc2ccccc2N2CCOCC2)Nc2c(O)cc(Cl)cc21
IC50 [5]: > 30000 nM

O=S1(=O)NC(Nc2ccc(Br)cc2)=Nc2c(O)cc(Cl)cc21
IC50 [5]: 5100 nM

O=[N+]([O-])c1cc(O)c2c(c1)S(=O)(=O)N=C(Nc1ccccc1Oc1ccccc1)N2
IC50 [14]: > 3.2 µM
IC50 [15]: > 25 µM
IC50 [16]: > 3.2 µM
solubility [1]: 2 µM (≈ 0.853 µg/mL)
IC50 [17]: > 3.2 µM
IC50 [18]: > 3.2 µM
IC50 [19]: > 25 µM
IC50 [20]: 7.9 µM
IC50 [21]: > 7.9 µM
IC50 [22]: > 25 µM
IC50 [23]: > 3.2 µM
IC50 [24]: 25 µM
IC50 [25]: > 3.2 µM
Ratio IC50 [2]: < 100
IC50 [26]: 25 µM
IC50 [3]: 7.6 µM
IC50 [27]: 1 µM
IC50 [28]: > 25 µM
IC50 [4]: 490 nM
IC50 [29]: > 10 µM
IC50 [30]: > 25 µM
IC50 [31]: > 10 µM
IC50 [32]: 25 µM
IC50 [5]: 54 nM

O=S1(=O)NC(Nc2c(F)cccc2Br)=Nc2c(O)cc(Cl)cc21
IC50 [5]: 1600 nM

CC(=O)c1ccccc1NC1=Nc2c(O)cc(Cl)cc2S(=O)(=O)N1
IC50 [5]: 4500 nM

Cc1cc(O)c2c(c1)S(=O)(=O)N=C(Nc1ccccc1Br)N2
IC50 [5]: 280 nM
